# eIF4E-4G inh = eIF4E/eIF4G interaction inhibition in translation initiation. P63073+Q04637. TR-FRET eIF4E-eIF4GI(517-606) binding, 2 h. inhibition, % at 21.7 µM. 0.37% of 220,000 active. AID 782;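 active = inhibition above about 30%, limit read from the data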;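 note: 0% = full FRET control wells and 100% = background wells lacking eIF4GI fragment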
# Hck-Nef inh = human Hck-Nef kinase inhibition; inhibition, % at 20 µM; P08631; 0.68% of 220,000 active; AID 463187; Recombinant Hck-YEEI plus Nef, Z-Lyte FRET kinase assay;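 active = Hck-Nef kinase inhibition above about 50%, limit read from the data; inactive = inhibition below that limit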;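 note: 0% = DMSO with Hck plus Nef and 100% = Hck alone without Nef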
# PERK inhibitor = blocks human PERK kinase. Q9NZJ5. CHO PERK-DD fusion, SEAP luminescence translation reporter. inhibition, % at 5.6 µM. 0.17% of 220,000 active;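 active = inhibition above the mean inhibition of all tested compounds plus 3 SD, set separately per screening campaign, cut at about 2.9% in these data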;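 note: PERK kinase domain activated by AP20187 dimerizer at 100 nM; 0% = DMSO with dimerizer and 100% = rapamycin at 8.4 µM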
# p97 ATPase inh = blocks human p97 ATPase activity; P55072; recombinant p97 ATPase, Kinase-Glo ATP luminescence, 3 h; inhibition, % at 8 µM; 0.42% of 220,000 active; AID 1481; in the data active = inhibition above about 15%;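 note: 0% = DMSO vehicle and 100% = wells lacking enzyme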
# Calb biofilm kill = mixtures killing C. albicans biofilm | C. albicans biofilm persisters + clotrimazole, fluorescence viability; primary screen in compound mixtures of four per well | inhibition, % at 7.6 µM | 0.02% of 120,000 active | AID 1242;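 active = inhibition above 30.3% in the primary screen of four-compound pools, then above 30% when the compound was retested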;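 note: compounds exposed to preformed 24 h biofilms for 48 h; 0% = untreated biofilm control and 100% = clotrimazole plus chlorhexidine kill blank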
#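 Assay system: C. albicans biofilms / Medium: RPMI/MOPS medium, pH 7.0 / Schedule: biofilm formation 24 h, compound exposure 48 h, 37 °C / Measured by: Alamar Blue fluorescence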
# 14-3-3 Bad PPI = disrupts binding of bovine 14-3-3 zeta to phospho-Bad peptide; TR-FRET 14-3-3zeta/Dy647-pBad peptide displacement, 1 h; inhibition, % at 21.7 µM; AID 781; 0.71% of 220,000 active; P63103;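 active = inhibition above about 70%, limit read from the data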;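 note: 0% = full 14-3-3 plus peptide FRET controls and 100% = background without 14-3-3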
# Target sequence (P63103 whole entry, looked up): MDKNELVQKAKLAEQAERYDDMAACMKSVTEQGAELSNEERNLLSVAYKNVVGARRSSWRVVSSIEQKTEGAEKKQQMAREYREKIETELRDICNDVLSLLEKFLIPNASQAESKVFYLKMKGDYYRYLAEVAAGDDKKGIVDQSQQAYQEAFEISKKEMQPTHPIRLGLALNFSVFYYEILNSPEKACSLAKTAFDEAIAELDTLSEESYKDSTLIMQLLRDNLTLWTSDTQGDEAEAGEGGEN
# Hck Nef conf = Hck-Nef kinase inhibition, confirmation; shares compounds with Hck-Nef inh; Recombinant Hck-YEEI:Nef, Z-Lyte FRET kinase assay; calls only at 10 µM; 28% of 1,300 active;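 active = average inhibition of at least 50%, with Z-scores no higher than 3 in both the phospho-tyrosine peptide and fluorescence counterscreens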
# An asterisk follows results filed as active; i = inactive; nt = not tested or not shown; + = active, no number; [ ] = another dose, or the depositor's remark. Compounds with a hit are over-represented: about 2.2% of the library has one in this group of screens.
SMILES,eIF4E-4G inh,Hck-Nef inh,PERK inhibitor,p97 ATPase inh,Calb biofilm kill,14-3-3 Bad PPI,Hck Nef conf
COc1cc2nc(SCC(=O)NCc3ccco3)n(Cc3ccc(Cl)cc3)c(=O)c2cc1OC,-2,100*,0,3,14,34,+
CCOC(=O)c1[nH]c(C)c(C(=O)N(C)C)c1C,1,-1,1,0,nt,-4,nt
O=C(Nc1cccc(Cl)c1)C1CCCN(S(=O)(=O)c2ccc(F)cc2)C1 (stereo not drawn),9,-1,0,-1,nt,-3,nt
CCOc1ccc(-c2onc(C(F)(F)F)c2-c2cscn2)c(O)c1,3,4,0,29*,nt,-8,nt
O=C(O)CCN1C(=O)/C(=C/c2ccc(-c3nc4ccccc4s3)o2)SC1=S,18,18,1,3,nt,22,nt
COC(=O)CN1C(=S)N(c2ccc(OC)cc2)C(=O)/C1=C/c1ccc(OC)cc1,-3,21,0,4,3,-8,nt
Cc1ccc2c(c1)C1C=CCC1C(C(=O)O)N2 (stereo not drawn),65*[fluorescence artefact?],8,0,9,7,86*[fluorescence artefact?],nt
C#CCOCCOCCOCCNc1nc(N2CCN(C(=O)C([C@@H](C)CC)n3cc(C(N)CO)nn3)CC2)nc(N2CCN(C(=O)[C@H](CCC(=O)O)n3cc(C(N)[C@H](C)CC)nn3)CC2)n1 (stereo partly drawn),-1,9,nt,nt,1,8,nt
COCCN1C=C(C(=O)OC)C(c2ccc(Cl)cc2)C(C(=O)OC)=C1,0,75*,-1,1,9,-2,nt
O=c1[nH]c2ccc([N+](=O)[O-])cc2nc1/C=C(\O)c1ccccc1,-1,24,0,3,18,40,nt
O=C(Nc1nc2ccccc2s1)c1cc(-c2ccco2)nc2ccccc12,-8,2,-1,-3,9,15,nt
CC(=O)c1cccc(NC(=O)CC2S/C(=N/N=C/c3ccccc3)NC2=O)c1 (stereo not drawn),2,53*,1,3,14,7,i
Cc1ccc2c(c1)C(=O)C(=O)N2CC(=O)Nc1ccccc1NC(=O)c1ccccn1,-2,28,1,11,21,-1,nt
O=C1CCCN1CC(CN1CCOCC1)Sc1nnnn1-c1ccccc1 (stereo not drawn),3,2,1,-1,nt,79*,nt
CCC(C)(C)n1nnnc1C(c1ccccc1)N1CCc2ccccc2C1 (stereo not drawn),0,-15,1,0,nt,2,nt
COc1ccc(N2CCN(CCNC(=O)c3ccc4c(c3)[nH]c(=S)n3c5ccccc5nc43)CC2)cc1,14,51*,0,2,5,24,i
COc1cccc(C(=O)N2CCN(Cc3cc(Br)ccc3OC)CC2)c1,2,9,-1,-8,17,72*,nt
O=C(Nc1cc(Cl)cc(Cl)c1)C(NCCO)c1ccccc1 (stereo not drawn),0,0,1,0,nt,80*,nt
O=C(c1ccc(N2CCCCC2)c([N+](=O)[O-])c1)N(c1ccccn1)c1ccccn1,-2,25,0,-1,15,14,nt
CCOc1ccc(-c2nnc(SCC(=O)Nc3ccc4c(c3)c3ccccc3n4CC)n2N)cc1,-48,11,-1,-4,nt,73*,nt
Cc1sc2nc[nH]c(=S)c2c1-c1ccccc1,-3,15,1,0,16,-11,nt
Cc1occc1C(=O)NNC(=O)Nc1ccc([N+](=O)[O-])cc1,3,27,1,5,4,-11,nt
CC1CCCN(c2nc3ccccc3nc2C(C#N)S(=O)(=O)c2ccccc2)C1 (stereo not drawn),6,0,1,1,nt,5,nt
COCCn1c(SCC#N)nnc1-c1ccccc1,12,-4,2,6,nt,0,nt
O=C(CSc1nc(-c2ccc(F)cc2)nc2c1Cc1ccccc1O2)Nc1cccc(C(=O)O)c1,63*,153*,1,-1,12,95*,+
SMILES,eIF4E-4G inh,Hck-Nef inh,PERK inhibitor,p97 ATPase inh,Calb biofilm kill,14-3-3 Bad PPI,Hck Nef conf
CCN(CC)c1ccc(N2C(=O)/C(=C\c3cccs3)SC2=S)cc1,-30,-2,-1,-4,nt,92*[fluorescence artefact?],nt
O=C(Cn1nc2ccccc2n1)N/N=C/c1ccc(F)cc1,3,16,1,2,20,1,nt
O=C(O)COc1ccc(/C=N/NC(=O)c2ccc(-c3csc(Nc4ccc(Cl)cc4)n3)cc2)cc1,72*,75*,1,-13,21,94*,+
COC(=O)c1sc(-c2ccc(C(C)(C)C)cc2)cc1NC(=O)c1ccccc1C(=O)O,-7,82*,1,-6,27,12,+
O=C(Nc1cnn(C23CC4CC(CC(C4)C2)C3)c1)c1cnn2c(C(F)(F)F)cc(-c3ccco3)nc12,7,81*,-2,-2,nt,77*,+
O=C(COC(=O)c1ccc[nH]c1=O)NC1CCCc2ccccc21 (stereo not drawn),-2,27,0,3,17,-5,nt
CCC(c1nnnn1Cc1ccc(OC)cc1)N1CCN(c2ccc(OC)cc2)CC1 (stereo not drawn),4,62*,0,-2,7,7,i
Cc1cccc(OCCCC(=O)Nc2ccc(N3CCCCC3)cc2)c1,-3,0,0,-2,nt,-18,nt
COc1cc(/C=C(\C#N)C(=O)NC2CCCCC2)ccc1OCc1ccc(C(=O)O)cc1,0,52*,0,3,10,-3,i
CCn1c(=O)c(C)nn2c3ccccc3nc12,-13,0,1,4,nt,37,nt
CCC(=O)NCc1cc(-c2nn(C)c(=O)c3ccccc23)ccc1C,1,-2,-2,3,nt,-2,nt
CC1(C)OC(=O)C(=Cc2ccc(-c3ccc(Cl)c(C(=O)O)c3)o2)C(=O)O1,5,77*,1,10,7,17,i
COc1cc(/C=C(/C#N)C(=O)Nc2ccccc2)ccc1OCc1ccc(C(=O)O)cc1,-2,138*,2,-1,20,-8,+
COc1ccc(-c2csc(NC(=S)NC(=O)/C=C/c3ccco3)n2)cc1OC,22,10,1,3,2,21,nt
CCn1nc(NC(=O)C2CCCO2)c2cc3cccc(C)c3nc21 (stereo not drawn),0,55*,-1,0,-1,-2,i
O=C(NCc1ccc(F)cc1)C1CCN(S(=O)(=O)N2CCOCC2)CC1,-2,22,1,3,16,-14,nt
C/C=C/C=C\C(=O)Nc1cccc(C2=NOC3(C2)C[C@@H](C(N)=O)N(C(=O)c2cc([N+](=O)[O-])cc([N+](=O)[O-])c2)C3)c1 (stereo partly drawn),-7,50*,nt,nt,12,-6,i

# From PubChem BioAssay
